TAAR1 antag = antagonists of human TAAR1; CHO RD-HGA16 TAAR1, Fluo-8 calcium fluorescence, antagonist; Q96RJ0; AID 624466; inhibition, % at 3 µM; 360,000 tested, 1.5% active;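 active = inhibition above a per-plate cutoff, the mean inhibition of test compounds on that plate plus 3 SD, cut at about 49% in these data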;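 also: 0% = DMSO plus EC80 beta-PEA response and 100% = DMSO alone without agonist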
Target sequence (Q96RJ0 whole entry, looked up): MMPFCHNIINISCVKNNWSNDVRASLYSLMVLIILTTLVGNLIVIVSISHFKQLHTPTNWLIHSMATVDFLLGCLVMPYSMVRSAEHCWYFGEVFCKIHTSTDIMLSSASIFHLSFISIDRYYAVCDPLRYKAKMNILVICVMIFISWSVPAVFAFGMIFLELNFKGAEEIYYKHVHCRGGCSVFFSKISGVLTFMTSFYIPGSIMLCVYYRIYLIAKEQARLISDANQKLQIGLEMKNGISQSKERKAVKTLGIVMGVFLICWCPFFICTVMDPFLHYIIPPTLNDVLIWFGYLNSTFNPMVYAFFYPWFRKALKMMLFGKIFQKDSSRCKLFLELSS
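System: RD-HGA16 CHO cells with stable hTAAR1 and Gα16 | Probe or stimulus: EC80 β-phenethylamine stimulus | Dosing: 3 µM, single point | Times: Dye loading 75 min at 37 °C, then 30 min room temperature | Measured by: Fluo-8 calcium-sensitive fluorescence | Read-out basis: % inhibition of agonist calcium response | Replicates: n of 1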
MPTP inh = blocks calcium-induced mitochondrial swelling; isolated mouse mitochondria, Ca2+ swelling absorbance, 30 min; inhibition, % at 10 µM; 360,000 tested, 1.4% active; AID 602449;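 active = inhibition of 50% or more, scaled per plate between neutral and stimulator controls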;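 also: 0% = DMSO wells given calcium and 100% = 1 mM EGTA wells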
DAGLB inhibitor = diacylglycerol lipase beta (human) inhibition. Q8NCG7. 340,000 tested, 0.059% active. inhibition, % at 5.17 µM. HEK293T DAGLB membrane lysate, EnzChek fluorogenic substrate; in the data active = inhibition above about 34%;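 also: 0% = enzyme with vehicle and 100% = wells lacking enzyme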
TAAR1 agonist = agonists of human TAAR1. Q96RJ0. activation, % at 3 µM. 360,000 tested, 0.99% active. AID 624467. CHO RD-HGA16 TAAR1, Fluo-8 calcium fluorescence; vehicle wells 0%, saturating PEA agonist 100%;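 active = activation above the mean activation of all test compounds in the run plus 3 SD, cut at about 38% in these data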
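Benchmarks: low control DMSO, high control PEA (EC100); System: CHO RD-HGA16 cells carrying human TAAR1 plus Gα16; Detection: Fluo-8 fluorescence, 5 s baseline then 140 s kinetic read; Schedule: 17-24 h plating, Fluo-8 75 min 37 °C, 30 min RT; Read-out basis: % activation from peak over basal fluorescence ratio, DMSO-to-PEA scaled.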
GPR7 antagonist = antagonists of human GPR7 (neuropeptides B/W receptor 1) | GPR7-expressing cells, fluorescence antagonist assay | inhibition, % at 4.4 µM | 290,000 tested, 1.1% active | AID 1861; in the data active = inhibition above about 16%, passing the limit was not always enough;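 also: cells stimulated with the agonist NPW; 0% = agonist with vehicle and 100% = vehicle without agonist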
Target sequence (P48145 whole entry, looked up): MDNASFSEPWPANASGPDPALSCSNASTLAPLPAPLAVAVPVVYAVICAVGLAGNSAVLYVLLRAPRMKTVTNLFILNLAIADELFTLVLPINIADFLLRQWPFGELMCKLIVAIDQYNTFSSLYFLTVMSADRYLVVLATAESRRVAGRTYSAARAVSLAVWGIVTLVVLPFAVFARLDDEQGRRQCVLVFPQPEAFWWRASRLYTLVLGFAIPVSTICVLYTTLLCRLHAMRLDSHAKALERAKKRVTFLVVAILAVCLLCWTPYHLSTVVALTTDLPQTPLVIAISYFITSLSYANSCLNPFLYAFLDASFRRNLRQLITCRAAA
TAAR1 nonsel count = counter-screen for TAAR1 antagonists: nonselective antagonists. inhibition, % at 3 µM. 2,400 tested, 77% active. AID 651780. shares compounds with TAAR1 antag. counterscreen cell line, calcium fluorescence, antagonist mode; in the data active = inhibition above about 22%;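 also: CHO-Ga16 host cells stimulated with ATP at an EC80 level; 0% = agonist EC80 plus vehicle and 100% = vehicle without agonist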
TAAR1 ant conf = human TAAR1 antagonism, confirmed | inhibition, % at 3 µM | shares compounds with TAAR1 antag | TAAR1-expressing cells, fluorescence antagonist read-out | 2,400 tested, 40% active; in the data active = inhibition above about 49%;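 also: CHO-Ga16 host cells challenged with agonist PEA near its EC80; 0% = agonist at EC80 plus vehicle and 100% = vehicle with no agonist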
Ga16 ag counter-1 = nonselective Ga16 agonist in TAAR1 antagonist counter-screen; AID 651953; Ga16-expressing cells, calcium fluorescence, agonist counterscreen; shares compounds with TAAR1 antag; activation, % at 3 µM; 2,400 tested, 18% active; in the data active = activation above about 12%;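 also: 0% = vehicle wells and 100% = saturating stimulus response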
TAAR1 ag count = activates human TAAR1 in antagonist counter-screen; hTAAR1 cell line, fluorescence activation, agonist mode; AID 651955; 2,400 tested, 2% active; shares compounds with TAAR1 antag; activation, % at 3 µM; in the data active = activation above about 37%;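 also: CHO cells stably expressing TAAR1 with calcium dye readout; 0% = DMSO vehicle and 100% = full agonist response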
TAAR1 ag conf = confirmation of human TAAR1 agonists. 2,400 tested, 82% active. shares compounds with TAAR1 agonist. activation, % at 3 µM. CHO RD-HGA16 TAAR1, Fluo-8 calcium fluorescence; scaled: DMSO 0%, maximal phenethylamine 100%. AID 651783;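 active = activation above a cutoff set at the run's mean compound activation plus 3 SD, cut at about 39% in these data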
Ga16 ag counter-2 = nonselective agonism, TAAR1 counter-screen; AID 651787; 2,400 tested, 50% active; shares compounds with TAAR1 agonist; CHO-Ga16 parental, Fluo-8 calcium fluorescence; normalized to maximal ATP response, DMSO zero; activation, % at 3 µM;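 active = activation above the run cutoff, the mean activation over all tested wells plus 3 SD, cut at about 12% in these data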;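 also: 0% = DMSO wells and 100% = maximal ATP response on the peak over basal ratio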
TAAR1 desensitize = TAAR1 response desensitization, agonist counter-screen | shares compounds with TAAR1 agonist | CHO RD-HGA16 hTAAR1, Fluo-8 calcium, beta-PEA response inhibition | inhibition, % at 3 µM | 2,400 tested, 46% active | AID 651951;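 active = inhibition above the run cutoff, the mean inhibition of all test compounds plus 3 SD, cut at about 49% in these data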;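 also: beta-PEA stimulus applied at its EC80; loss of beta-PEA calcium signal after compound pretreatment read as receptor desensitization; 0% = DMSO with beta-PEA at EC80 and 100% = DMSO alone without agonist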
Ga16 antag count = nonselective Ga16 antagonist in TAAR1 agonist counter-screen; 2,400 tested, 39% active; inhibition, % at 3 µM; shares compounds with TAAR1 agonist; CHO-Ga16 ATP-induced calcium, Fluo-8 fluorescence;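 active = inhibition above the plate's mean compound inhibition plus 3 SD, computed per plate, cut at about 22% in these data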;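 also: 0% = EC80 ATP with DMSO and 100% = DMSO wells without ATP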
Active calls of the source: *; . = not tested or not shown. The list is not random: actives were taken first. Their share in the collection is about 4%.

SMILES | TAAR1 antag | MPTP inh | DAGLB inhibitor | TAAR1 agonist | GPR7 antagonist | TAAR1 nonsel count | TAAR1 ant conf | Ga16 ag counter-1 | TAAR1 ag count | others
CCc1nc2c(OCc3cc(Cl)cc(Cl)c3)cccn2c1N(C=O)Cc1ccccc1 | -10 | 0 | . | -1 | . | . | . | . | .
O=C(CCCN1C(=O)/C(=C\c2cccs2)SC1=S)Nc1ccccn1 | -4 | 1 | 0 | 5 | -3 | . | . | . | .
CC(C)C(C(=O)NCc1ccccc1)N1CCN(C(=O)C2CCCO2)CC1 (centres undefined) | -20 | 3 | . | 2 | . | . | . | . | .
Cc1cccc(CC(C)NC(=O)c2cc(COc3ccc(F)cc3F)on2)n1 (centres undefined) | 99* | 2 | -2 | 88* | -16 | . | . | . | . | TAAR1 ag conf=9;Ga16 ag counter-2=5;TAAR1 desensitize=14;Ga16 antag count=7
Cc1nc(NCCc2ccccc2)c2nnn(Cc3ccccc3)c2n1 | 45 | 1 | -4 | 51* | -16 | . | . | . | . | TAAR1 ag conf=77*;Ga16 ag counter-2=15*;TAAR1 desensitize=45;Ga16 antag count=2
O=C(C[C@H]1C(=O)N(CCc2ccccc2)C[C@@H]1c1ccccc1)Nc1ccccc1 | 48 | -1 | -2 | 73* | . | . | . | . | . | TAAR1 ag conf=77*;Ga16 ag counter-2=0;TAAR1 desensitize=48;Ga16 antag count=14
CCOc1ccc(-c2c(C(=O)N/N=C/c3ccccc3)nnn2-c2nonc2N)cc1 | -15 | 3 | -1 | 51* | -13 | . | . | . | . | TAAR1 ag conf=43*;Ga16 ag counter-2=30*;TAAR1 desensitize=13;Ga16 antag count=15
CCn1c(SCC(=O)N2CCc3ccccc32)nnc1-c1c[nH]c2ccccc12 | 55* | -2 | 0 | 11 | 23 | 16 | 34 | 6 | 8
CC(C)(C)n1nnnc1C(c1ccccc1)N1CCN(c2ncc(C(F)(F)F)cc2Cl)CC1 (centres undefined) | 14 | 3 | . | -1 | . | . | . | . | .
CCOc1cc(/C=N/NC(=O)c2cc(-c3cccc(OC)c3)nc3ccccc23)ccc1O | 76* | 3 | . | 8 | . | 14 | 46 | 8 | 8
C[N+](C)(CCOc1ccccc1)Cc1ccccc1 | -13 | 0 | 3 | 8 | . | . | . | . | .
CC/C(=C(/CC)c1ccc(O)cc1)c1ccc(O)cc1 | 57* | 1 | 2 | 0 | -12 | 23* | 37 | 4 | 12
Cn1c(N)c(C(=O)COC(=O)C2(c3cccc(F)c3)CCCC2)c(=O)n(C)c1=O | 63* | -3 | -3 | 16 | -8 | 32* | 51* | 8 | 13
CN(C)S(=O)(=O)c1ccc(C(=O)NCC(=O)N/N=C/c2ccccc2)cc1 | . | 0 | -1 | . | 3 | . | . | . | . | Ga16 ag counter-2=1;Ga16 antag count=5
O=C(Nc1ccc(Cl)cc1)Nc1nc(-c2sccc2Br)cs1 | 24 | 41 | 5 | 6 | -1 | . | . | . | .
Cc1cccc(C)c1NC(=O)CN(Cc1ccccc1)Cc1ccccc1 | 62* | -2 | . | 16 | . | 23* | 26 | 4 | 9
O=C(NCC1CCN(Cc2ccccc2)CC1)[C@H]1O[C@@H](n2ccc(=O)[nH]c2=O)[C@H](O)[C@@H]1O | 18 | 0 | . | 2 | . | . | . | . | .
CCCCN(Cc1cc2cc(OC)ccc2[nH]c1=O)S(=O)(=O)c1ccc(C)cc1 | 77* | 3 | -1 | 5 | -4 | 14 | 48 | 7 | 22
O=C(NCc1ccccc1C(F)(F)F)c1cccc2c1C(=O)c1ccc(N3CCC(N4CCCCC4)CC3)cc1S2(=O)=O | 42 | -2 | -7 | 16 | . | . | . | . | .
Cc1onc(-c2ccccc2)c1C(=O)NNC(=S)NC(=O)c1ccc2c(c1)OCO2 | 46 | 4 | 2 | 89* | -15 | . | . | . | . | TAAR1 ag conf=95*;Ga16 ag counter-2=81*;TAAR1 desensitize=52*;Ga16 antag count=38*
CCCC(=O)NC(NC(=S)Nc1ccc(S(N)(=O)=O)cc1)C(Cl)(Cl)Cl (centres undefined) | -13 | 0 | -1 | 0 | -1 | . | . | . | .
CCOc1cc2c(c3c1C(c1ccccc1)N(S(=O)(=O)c1ccc(C)cc1)C3)C(=O)C=CC2=O (centres undefined) | 49 | -4 | . | 2 | . | . | . | . | .
CC1=C(C)CC(C(=O)NCCc2ccccc2)C(C(=O)O)C1 (centres undefined) | 91* | -2 | 1 | 81* | -11 | . | . | . | . | TAAR1 ag conf=105*;Ga16 ag counter-2=4;TAAR1 desensitize=84*;Ga16 antag count=4
CCOc1cc(CNCCSc2nnnn2C)cc(Br)c1OCc1ccccc1 | 13 | 17 | -4 | 17 | 7 | . | . | . | .
CC(C)C(=O)N1CCN(c2ccccc2NC(=S)NC(=O)/C=C/c2ccco2)CC1 | 51* | 3 | -1 | 6 | . | 19 | 46 | 4 | 13
SMILES | TAAR1 antag | MPTP inh | DAGLB inhibitor | TAAR1 agonist | GPR7 antagonist | TAAR1 nonsel count | TAAR1 ant conf | Ga16 ag counter-1 | TAAR1 ag count | others
COc1ccc(C2=NOC(Cn3nc(C(=O)NCC4CC4)cc3-c3ccccc3)C2)cc1 (centres undefined) | 72* | 0 | -6 | 14 | . | 34* | 49* | 6 | 5
COc1ccc(-c2ccc(CN3C(CC(C)C)C(=O)N(Cc4cn(CCC5OCCCO5)nn4)CCS3(=O)=O)cc2)cc1OC (centres undefined) | 57* | 0 | -2 | 7 | . | 24* | 33 | 7 | 6
[O-][n+]1ccccc1C(O)CSc1ccccc1 (centres undefined) | -4 | . | . | 0 | . | . | . | . | .
O=C(Nc1ccc2oc(-c3ccccc3)nc2c1)c1ccccc1F | 24 | 1 | -1 | 12 | 5 | . | . | . | .
C[C@H](c1ccccc1)N1C[C@@H](COCc2ccccc2)Oc2cccc(N3CCCC3)c2S1(=O)=O | 13 | . | . | 0 | . | . | . | . | .
COc1ccc(C2=CC(=O)C[C@H](c3ccc(F)cc3)C2)cc1OC | 92* | -2 | -8 | 4 | . | 16 | 51* | 0 | -3
COc1ccc(C=NCC2OCCc3ccccc32)cc1OC (centres undefined) | . | 2 | -1 | . | -8 | . | . | . | . | Ga16 ag counter-2=-1;Ga16 antag count=7
OCCc1ccc(NCCc2cccs2)cc1 | 9 | 1 | . | 1 | . | . | . | . | .
